Columns and labels:
[1] = tested on: Rattus norvegicus; test: Antiinflammatory activity against carrageenan-induced paw edema in Wister albino rat at 50 mg/kg, ip administered 1 hr before inflammation induction assessed after 4 hrs relative to indomethacin; format: functional; details: route intraperitoneal
Method in brief: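 Same rat carrageenan paw oedema protocol: i.p. dosing in DMSO 1 h before carrageenan, with paw volume read by plethysmometer at 4 h. Potency is the % oedema inhibition of the test group divided by that of the indomethacin (10 mg/kg i.p.) group.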

[2] = tested on: Rattus norvegicus; test: Antiinflammatory activity against carrageenan-induced paw edema in Wister albino rat at 50 mg/kg, ip administered 1 hr before inflammation induction assessed after 4 hrs; format: functional; details: route intraperitoneal
Method in brief: (§1)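 Wistar albino rats of either sex (pregnant females excluded), 160–190 g, 6 per group, kept at 22 °C on a 12 h light/dark cycle. Agent in DMSO given i.p. 1 h before 0.1 ml of 1% carrageenan in saline was injected subcutaneously into the right hind paw. Controls got DMSO. Oedema was paw volume by plethysmometer minus initial volume. Values are % inhibition = (Vc−Vt)/Vc×100; means ± SE, one-way ANOVA with LSD, p<0.05.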

[3] = tested on: Rattus norvegicus; test: Antiinflammatory activity against carrageenan-induced paw edema in Wister albino rat at 50 mg/kg, ip administered 1 hr before inflammation induction assessed after 3 hrs; format: functional; details: route intraperitoneal; method in brief: as §1
[4] = tested on: Mus musculus; test: Toxicity in albino mouse at 1000 mg/kg, ip assessed as mortality after 24 hrs by LD50 standard method; format: organism-based; parameters: dose 1000 mg/kg, route intraperitoneal; details: in vivo
Method in brief: (§2)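 Albino mice, 20-25 g, 9 groups of 6; test agents dissolved in DMSO and given intraperitoneally at 500, 750 and 1000 mg/kg body weight; controls received DMSO only. Toxic symptoms, mortality and postmortem findings recorded 24 h after administration; LD50 computed by formula from largest dose killing all animals, mean dead between successive groups, dose factor and group size.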

[5] = tested on: Mus musculus; test: Toxicity in albino mouse at 750 mg/kg, ip assessed as mortality after 24 hrs by LD50 standard method; format: organism-based; parameters: dose 750 mg/kg, route intraperitoneal; details: in vivo; method in brief: as §2
[6] = tested on: Rattus norvegicus; test: Antiinflammatory activity against carrageenan-induced paw edema in Wister albino rat at 50 mg/kg, ip administered 1 hr before inflammation induction assessed after 1 hr; format: functional; details: route intraperitoneal; method in brief: as §1
[7] = tested on: Rattus norvegicus; test: Antiinflammatory activity against carrageenan-induced paw edema in Wister albino rat at 50 mg/kg, ip administered 1 hr before inflammation induction assessed after 2 hrs; format: functional; details: route intraperitoneal; method in brief: as §1
[8] = tested on: Mus musculus; test: Toxicity in albino mouse at 500 mg/kg, ip assessed as mortality after 24 hrs by LD50 standard method; format: organism-based; parameters: dose 500 mg/kg, route intraperitoneal; details: in vivo; method in brief: as §2
[9] = tested on: Rattus norvegicus; test: Antiinflammatory activity against carrageenan-induced paw edema in Wister albino rat at 10 mg/kg, ip administered 1 hr before inflammation induction assessed after 3 hrs; format: functional; details: route intraperitoneal; method in brief: as §1
[10] = tested on: Rattus norvegicus; test: Antiinflammatory activity against carrageenan-induced paw edema in Wister albino rat at 10 mg/kg, ip administered 1 hr before inflammation induction assessed after 2 hrs; format: functional; details: route intraperitoneal; method in brief: as §1
[11] = tested on: Rattus norvegicus; test: Antiinflammatory activity against carrageenan-induced paw edema in Wister albino rat at 10 mg/kg, ip administered 1 hr before inflammation induction assessed after 1 hr; format: functional; details: route intraperitoneal; method in brief: as §1
[12] = tested on: Rattus norvegicus; test: Antiinflammatory activity against carrageenan-induced paw edema in Wister albino rat at 10 mg/kg, ip administered 1 hr before inflammation induction assessed after 4 hrs; format: functional; details: route intraperitoneal; method in brief: as §1

SMILES	Ratio [1]	inhibition in vivo at 50 mg/kg [2]	other results
S=C(Nc1ccccc1)Nc1ccccc1SCCCSc1ccccc1NC(=S)Nc1ccccc1	0.66	38%	
O=C1Nc2ccc(cc2)NC(=O)Nc2ccccc2SCCCSc2ccccc2N1	0.85	48.9%	inhibition in vivo at 50 mg/kg [3]: 46.6%; Activity [4]: Non-toxic; Activity [5]: Non-toxic; inhibition in vivo at 50 mg/kg [6]: 45.4%; inhibition in vivo at 50 mg/kg [7]: 44%; Activity [8]: Non-toxic
O=C(Nc1ccc(Cl)c(Cl)c1)Nc1ccccc1SCCCSc1ccccc1NC(=O)Nc1ccc(Cl)c(Cl)c1	0.49	28.3%	
COc1ccc(NC(=O)Nc2ccccc2SCCSc2ccccc2NC(=O)Nc2ccc(OC)cc2)cc1	0.9	51.9%	inhibition in vivo at 50 mg/kg [3]: 39.2%; Activity [4]: Non-toxic; Activity [5]: Non-toxic; inhibition in vivo at 50 mg/kg [6]: 35.2%; inhibition in vivo at 50 mg/kg [7]: 38.4%; Activity [8]: Non-toxic
COc1ccc(NC(=O)Nc2ccccc2SCCCSc2ccccc2NC(=O)Nc2ccc(OC)cc2)cc1	0.61	35%	
CCNC(=O)Nc1ccccc1SCCSc1ccccc1NC(=O)NCC	0.57	33.1%	
S=C(Nc1ccccc1)Nc1ccccc1SCCSc1ccccc1NC(=S)Nc1ccccc1	0.75	43.3%	
O=C(Nc1ccccc1)Nc1ccccc1SCCSc1ccccc1NC(=O)Nc1ccccc1	0.57	32.8%	
O=C(Nc1ccccc1)Nc1ccccc1SCCCSc1ccccc1NC(=O)Nc1ccccc1	0.51	29.6%	
O=C1Nc2ccc(cc2)NC(=O)Nc2ccccc2SCCSc2ccccc2N1	0.61	34.9%	
O=C(Nc1ccc(Cl)c(Cl)c1)Nc1ccccc1SCCSc1ccccc1NC(=O)Nc1ccc(Cl)c(Cl)c1	0.12	7.1%	
CCNC(=O)Nc1ccccc1SCCCSc1ccccc1NC(=O)NCC	0.73	42.1%	
COc1ccc2c(c1)c(CC(=O)O)c(C)n2C(=O)c1ccc(Cl)cc1 [INDOMETHACIN]			inhibition in vivo at 10 mg/kg [9]: 50.1%; inhibition in vivo at 10 mg/kg [10]: 48.2%; inhibition in vivo at 10 mg/kg [11]: 50.5%; inhibition in vivo at 10 mg/kg [12]: 57.6%

— ChEMBL document CHEMBL1158179, “Facile synthesis of dithiatetraaza-macrocycles of potential anti-inflammatory activity” (Eur J Med Chem, 2008)
